From ChEMBL document CHEMBL1221374, “Synthesis, proapoptotic screening, and structure-activity relationships of novel aza-lupane triterpenoids” (Bioorg Med Chem Lett, 2010)

How the values were obtained:
[1] = tested on: SK-MEL-2; test: Cytotoxicity against human SK-MEL-2 cells after 72 hrs by MTS assay; format: functional, cell-based; conditions: SK-MEL-2, 72 h
How it was run: (§1)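 Cells (1 × 10^4/well) seeded the evening before. Compounds were taken from 10 mM DMSO stock into growth medium and tested at 2, 10, 25, 50 and 75 µM, four wells each, with DMSO-matched controls. Exposure was 72 h, then MTS reagent for 1.5-4 h at 37 °C, and formazan A490 was read against DMSO-treated cells. IC50 is the mean of four wells from one experiment, or of three experiments where stated.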

[2] = tested on: Daoy; test: Cytotoxicity against human DaOY cells after 72 hrs by MTS assay; format: functional, cell-based; how it was run: as §1
[3] = tested on: OVCAR-3; test: Cytotoxicity against human OVCAR-3 cells after 120 hrs by MTS assay; conditions: OVCAR-3, 120 h
[4] = tested on: A-375; test: Cytotoxicity against human A375 cells after 72 hrs by MTS assay; format: functional, cell-based; conditions: A-375, 72 h; how it was run: as §1
[5] = tested on: OVCAR-3; test: Cytotoxicity against human OVCAR-3 cells after 72 hrs by MTS assay; format: functional, cell-based; conditions: OVCAR-3, 72 h
[6] = tested on: HT-29; test: Cytotoxicity against human HT-29 cells after 72 hrs by MTS assay; format: functional, cell-based; conditions: HT-29, 72 h; how it was run: as §1
[7] = tested on: MCF7; test: Cytotoxicity against human MCF7 cells after 72 hrs by MTS assay; format: functional, cell-based; conditions: MCF7, 72 h; how it was run: as §1
[8] = Cytotoxicity against human LN229 cells after 72 hrs by MTS assay; format: functional, cell-based; conditions: LN-229, 72 h; how it was run: as §1
[9] = tested on: SK-MEL-2 (Homo sapiens); test: Induction of apoptosis in human SK-MEL-2 cells assessed as necrotic cells at 7.5 uM after 16 hrs by annexin assay
[10] = tested on: SK-MEL-2 (Homo sapiens); test: Induction of apoptosis in human SK-MEL-2 cells assessed as apoptotic cells at 7.5 uM after 16 hrs by annexin assay

| SMILES | IC50 [1] | IC50 [2] | IC50 [3] | IC50 [4] | IC50 [5] | IC50 [6] | IC50 [7] | IC50 [8] | Activity [9] | Activity [10] |
| --- | --- | --- | --- | --- | --- | --- | --- | --- | --- | --- |
| C=C(C)[C@@H]1CC[C@]2(C(=O)O)CC[C@]3(C)[C@H](CC[C@@H]4[C@@]5(C)CCC(N)C(C)(C)[C@@H]5CC[C@]43C)[C@@H]12 (stereo not given in full) | 8 µM | 7 µM | 14 µM | – | – | – | – | – | – | – |
| C=C(C)[C@@H]1CC[C@]2(C(=O)O)CC[C@]3(C)[C@H](CC[C@@H]4[C@@]5(C)CCC(NCCO)C(C)(C)[C@@H]5CC[C@]43C)[C@@H]12 (stereo not given in full) | 36 µM | < 2 µM | – | 14 µM | 28 µM | 16 µM | 35 µM | – | – | – |
| C=C(C)[C@@H]1CC[C@]2(C(=O)O)CC[C@]3(C)[C@H](CC[C@@H]4[C@@]5(C)CCC(NCCc6ccc(O)cc6)C(C)(C)[C@@H]5CC[C@]43C)[C@@H]12 (stereo not given in full) | 6 µM | 6 µM | – | 5 µM | 6 µM | 4 µM | 6 µM | 5 µM | – | – |
| C=C(C)[C@@H]1CC[C@]2(C(=O)O)CC[C@]3(C)[C@H](CC[C@@H]4[C@@]5(C)CCC(NCCc6ccc(O)c(O)c6)C(C)(C)[C@@H]5CC[C@]43C)[C@@H]12 (stereo not given in full) | 19 µM | 30 µM | – | – | 22 µM | 65 µM | 37 µM | 29 µM | – | – |
| C=C(C)[C@@H]1CC[C@]2(C(=O)O)CC[C@]3(C)[C@H](CC[C@@H]4[C@@]5(C)CCC(NCc6ccc7c(c6)OCO7)C(C)(C)[C@@H]5CC[C@]43C)[C@@H]12 (stereo not given in full) | 29 µM | 38 µM | – | > 75 µM | > 75 µM | > 75 µM | > 75 µM | > 75 µM | – | – |
| C=C(C)[C@@H]1CC[C@]2(CO)CC[C@]3(C)[C@H](CC[C@@H]4[C@@]5(C)CCC(N)C(C)(C)[C@@H]5CC[C@]43C)[C@@H]12 (stereo not given in full) | 9 µM | 19 µM | – | 2 µM | 5 µM | 2 µM | 5 µM | < 2 µM | – | – |
| C=C(C)[C@@H]1CC[C@]2(CO)CC[C@]3(C)[C@H](CC[C@@H]4[C@@]5(C)CCC(NCCO)C(C)(C)[C@@H]5CC[C@]43C)[C@@H]12 (stereo not given in full) | < 2 µM | 6 µM | – | 2 µM | 5 µM | 2 µM | 5 µM | 4 µM | – | – |
| C=C(C)[C@@H]1CC[C@]2(CO)CC[C@]3(C)[C@H](CC[C@@H]4[C@@]5(C)CCC(NCCc6ccc(O)cc6)C(C)(C)[C@@H]5CC[C@]43C)[C@@H]12 (stereo not given in full) | 2 µM | < 2 µM | 5 µM | 4 µM | – | 2 µM | 5 µM | 8 µM | – | – |
| C=C(C)[C@@H]1CC[C@]2(CO)CC[C@]3(C)[C@H](CC[C@@H]4[C@@]5(C)CCC(NCCc6ccc(O)c(O)c6)C(C)(C)[C@@H]5CC[C@]43C)[C@@H]12 (stereo not given in full) | 17 µM | 10 µM | 4 µM | 6 µM | – | 6 µM | 17 µM | 9 µM | – | – |
| C=C(C)[C@@H]1CC[C@]2(CO)CC[C@]3(C)[C@H](CC[C@@H]4[C@@]5(C)CCC(NCCOC)C(C)(C)[C@@H]5CC[C@]43C)[C@@H]12 (stereo not given in full) | 7 µM | 8 µM | 22 µM | 7 µM | – | 19 µM | 8 µM | – | – | – |
| C=C(CO)[C@@H]1CC[C@]2(CO)CC[C@]3(C)[C@H](CC[C@@H]4[C@@]5(C)CC[C@H](N)C(C)(C)[C@@H]5CC[C@]43C)[C@@H]12 | 34 µM | 31 µM | 14 µM | 6 µM | – | 17 µM | 15 µM | 17 µM | – | – |
| C=C(CO)[C@@H]1CC[C@]2(CO)CC[C@]3(C)[C@H](CC[C@@H]4[C@@]5(C)CC[C@H](NCCO)C(C)(C)[C@@H]5CC[C@]43C)[C@@H]12 | 34 µM | 29 µM | – | 16 µM | 39 µM | 65 µM | 41 µM | 37 µM | – | – |
| C=C(CO)[C@@H]1CC[C@]2(CO)CC[C@]3(C)[C@H](CC[C@@H]4[C@@]5(C)CC[C@H](NCCc6ccc(O)cc6)C(C)(C)[C@@H]5CC[C@]43C)[C@@H]12 | 38 µM | 32 µM | 23 µM | 6 µM | – | 21 µM | 17 µM | 17 µM | – | – |
| C=C(CO)[C@@H]1CC[C@]2(CO)CC[C@]3(C)[C@H](CC[C@@H]4[C@@]5(C)CC[C@H](NCCc6ccc(O)c(O)c6)C(C)(C)[C@@H]5CC[C@]43C)[C@@H]12 | 24 µM | 34 µM | – | 6 µM | 18 µM | 37 µM | 31 µM | 17 µM | – | – |
| C=C(CO)[C@@H]1CC[C@]2(CO)CC[C@]3(C)[C@H](CC[C@@H]4[C@@]5(C)CC[C@H](NCc6ccc7c(c6)OCO7)C(C)(C)[C@@H]5CC[C@]43C)[C@@H]12 | 17 µM | 16 µM | 20 µM | > 75 µM | – | > 75 µM | 75 µM | 73 µM | – | – |
| C=C(CO)[C@@H]1CC[C@]2(CO)CC[C@]3(C)[C@H](CC[C@@H]4[C@@]5(C)CC[C@H](NCCOC)C(C)(C)[C@@H]5CC[C@]43C)[C@@H]12 | 38 µM | 34 µM | 40 µM | 18 µM | – | 47 µM | 40 µM | 38 µM | – | – |
| C=C(CNCCO)[C@@H]1CC[C@]2(CO)CC[C@]3(C)[C@H](CC[C@@H]4[C@@]5(C)CCC(=O)C(C)(C)[C@@H]5CC[C@]43C)[C@@H]12 | 45 µM | 47 µM | – | 10 µM | 67 µM | 45 µM | 47 µM | 16 µM | – | – |
| C=C(CNCCc1ccc(O)cc1)[C@@H]1CC[C@]2(CO)CC[C@]3(C)[C@H](CC[C@@H]4[C@@]5(C)CCC(=O)C(C)(C)[C@@H]5CC[C@]43C)[C@@H]12 | 16 µM | 17 µM | – | 6 µM | – | 4 µM | 6 µM | 8 µM | – | – |
| C=C(CNCCO)[C@@H]1CC[C@]2(CO)CC[C@]3(C)[C@H](CC[C@@H]4[C@@]5(C)CC[C@H](O)C(C)(C)[C@@H]5CC[C@]43C)[C@@H]12 | 15 µM | 35 µM | – | – | – | – | – | – | – | – |
| C=C(CNCCc1ccc(O)cc1)[C@@H]1CC[C@]2(CO)CC[C@]3(C)[C@H](CC[C@@H]4[C@@]5(C)CC[C@H](O)C(C)(C)[C@@H]5CC[C@]43C)[C@@H]12 | 16 µM | 16 µM | – | – | – | – | – | – | – | – |
| C=C(CNCCO)[C@@H]1CC[C@]2(CO)CC[C@]3(C)[C@H](CC[C@@H]4[C@@]5(C)CCC(N)C(C)(C)[C@@H]5CC[C@]43C)[C@@H]12 (stereo not given in full) | 6 µM | 5 µM | – | 5 µM | – | < 2 µM | 2 µM | 12 µM | < 15% | > 60% |
| C=C(CNCCO)[C@@H]1CC[C@]2(CO)CC[C@]3(C)[C@H](CC[C@@H]4[C@@]5(C)CCC(NCCO)C(C)(C)[C@@H]5CC[C@]43C)[C@@H]12 (stereo not given in full) | 7 µM | 13 µM | – | 6 µM | – | 2 µM | 6 µM | 16 µM | – | – |
| C=C(CNCCO)[C@@H]1CC[C@]2(CO)CC[C@]3(C)[C@H](CC[C@@H]4[C@@]5(C)CCC(NCCc6ccc(O)c(O)c6)C(C)(C)[C@@H]5CC[C@]43C)[C@@H]12 (stereo not given in full) | 5 µM | 5 µM | – | 7 µM | – | 4 µM | 4 µM | 32 µM | – | – |
| C=C(CNCCO)[C@@H]1CC[C@]2(CO)CC[C@]3(C)[C@H](CC[C@@H]4[C@@]5(C)CCC(NCc6ccc7c(c6)OCO7)C(C)(C)[C@@H]5CC[C@]43C)[C@@H]12 (stereo not given in full) | 4 µM | 13 µM | 64 µM | 5 µM | – | 5 µM | 13 µM | 32 µM | – | – |
| C=C(CNCCO)[C@@H]1CC[C@]2(CO)CC[C@]3(C)[C@H](CC[C@@H]4[C@@]5(C)CCC(NCCOC)C(C)(C)[C@@H]5CC[C@]43C)[C@@H]12 (stereo not given in full) | 8 µM | 5 µM | – | 4 µM | – | 2 µM | 11 µM | 28 µM | – | – |
| C=C(CNCCc1ccc(O)cc1)[C@@H]1CC[C@]2(CO)CC[C@]3(C)[C@H](CC[C@@H]4[C@@]5(C)CCC(N)C(C)(C)[C@@H]5CC[C@]43C)[C@@H]12 (stereo not given in full) | 3 µM | < 2 µM | – | < 2 µM | – | 2 µM | 5 µM | < 2 µM | < 15% | > 60% |
| C=C(C)[C@@H]1CC[C@]2(C(=O)O)CC[C@]3(C)[C@H](CC[C@@H]4[C@@]5(C)CC[C@H](O)C(C)(C)[C@@H]5CC[C@]43C)[C@@H]12 [BETULINIC ACID] | 7 µM | 11 µM | 40 µM | 22 µM | – | 31 µM | 30 µM | 29 µM | – | – |
